Test results reported in ChEMBL document CHEMBL1153856, “Synthesis and spectral characterization of a new class of N-(N-methylpiperazinoacetyl)-2,6-diarylpiperidin-4-ones: antimicrobial, analgesic and antipyretic studies” (2009).

Key:
Assay type in all cases: functional
Rattus norvegicus [1] = assay: Antipyretic activity against brewer's yeast-induced hyperthermia in Wistar rat assessed as change in rectal temperature at 5 mg/kg, po after 120 mins
Procedure, shortened: (§1)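 Wistar rats of both sexes, 200–250 g, received brewer's yeast in normal saline sc. Rectal temperature was taken with a digital thermometer (precision 0.1 °C). At 18 h, rats whose temperature had risen 0.3–0.5 °C were selected. Test compounds (30 or 60 mg/kg) or indomethacin (5 mg/kg) were given orally in 1% CMC; controls received vehicle only. Temperature was measured at 30, 60, 90, 120 and 150 min, mean ± SEM.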

Rattus norvegicus [2] = assay: Antipyretic activity against brewer's yeast-induced hyperthermia in Wistar rat assessed as change in rectal temperature at 5 mg/kg, po after 150 mins; procedure, shortened: as §1
Rattus norvegicus [3] = assay: Antipyretic activity against brewer's yeast-induced hyperthermia in Wistar rat assessed as change in rectal temperature at 5 mg/kg, po after 60 mins; procedure, shortened: as §1
Rattus norvegicus [4] = assay: Antipyretic activity against brewer's yeast-induced hyperthermia in Wistar rat assessed as change in rectal temperature at 5 mg/kg, po after 90 mins; procedure, shortened: as §1
Rattus norvegicus [5] = assay: Antipyretic activity against brewer's yeast-induced hyperthermia in Wistar rat assessed as change in rectal temperature at 5 mg/kg, po after 30 mins; procedure, shortened: as §1

`COc1ccc2c(c1)c(CC(=O)O)c(C)n2C(=O)c1ccc(Cl)cc1` [INDOMETHACIN] showed an Activity (Rattus norvegicus [1]) of 37.7 °C, an Activity (Rattus norvegicus [2]) of 37.5 °C and an Activity (Rattus norvegicus [3]) of 37.9 °C. It also gave an Activity (Rattus norvegicus [4]) of 37.8 °C and an Activity (Rattus norvegicus [5]) of 38.1 °C.
